From ChEMBL document CHEMBL3352135, “Antiproliferative prenylated xanthones and benzophenones from the roots of Cudrania tricuspidata in HSC-T6 cells” (J Nat Prod, 2014)

Tests used:
[1] = Antiproliferative activity against rat HSC-T6 cells assessed as reduction in cell viability; type: functional, cell-based
In short: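 Immortalized rat hepatic stellate line HSC-T6. Viability was measured by a procedure from earlier work, and IC50 values were derived from it. Epigallocatechin-3-gallate was the positive control.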

[2] = Induction of apoptosis in rat HSC-T6 cells assessed as viable cells at 1 uM after 48 hrs using annexin-V/PI double staining by flow cytometry (reference value: 99.2 %); type: functional; settings: HSC-T6, 48 h, read-out: Activity
[3] = Induction of apoptosis in rat HSC-T6 cells assessed as necrotic cells at 3 uM after 48 hrs using annexin-V/PI double staining by flow cytometry (reference value: 0.550 %); type: functional
[4] = Induction of apoptosis in rat HSC-T6 cells assessed as early apoptotic cells at 1 uM after 48 hrs using annexin-V/PI double staining by flow cytometry (reference value: 0.150 %); type: functional
[5] = Induction of apoptosis in rat HSC-T6 cells assessed as early apoptotic cells at 3 uM after 48 hrs using annexin-V/PI double staining by flow cytometry (reference value: 0.150 %); type: functional
[6] = Induction of apoptosis in rat HSC-T6 cells assessed as late apoptotic cells at 1 uM after 48 hrs using annexin-V/PI double staining by flow cytometry (reference value: 0.130 %); type: functional
[7] = Induction of apoptosis in rat HSC-T6 cells assessed as viable cells at 3 uM after 48 hrs using annexin-V/PI double staining by flow cytometry (reference value: 99.2 %); type: functional; settings: HSC-T6, 48 h, read-out: Activity
[8] = Induction of apoptosis in rat HSC-T6 cells assessed as late apoptotic cells at 3 uM after 48 hrs using annexin-V/PI double staining by flow cytometry (reference value: 0.130 %); type: functional
[9] = Induction of apoptosis in rat HSC-T6 cells assessed as necrotic cells at 1 uM after 48 hrs using annexin-V/PI double staining by flow cytometry (reference value: 0.550 %); type: functional

SMILES | IC50 [1] | further results
O=C(O[C@@H]1Cc2c(O)cc(O)cc2O[C@@H]1c1cc(O)c(O)c(O)c1)c1cc(O)c(O)c(O)c1 [EPIGALOCATECHIN GALLATE] | 29.8 µM | 
COc1c(CC=C(C)C)c(O)c2c(=O)c3cc(O)c(O)cc3oc2c1CC=C(C)C [CUDRATRICUSXANTHONE K] | > 30 µM | 
C=CC(C)(C)c1c(OC)c(CC=C(C)C)c2oc3cc(O)c(O)cc3c(=O)c2c1O | 9.7 µM | viability at 1 µM [2]: 80.8%; Activity [3]: 6.67%; Activity [4]: 11.5%; Activity [5]: 8.76%; Activity [6]: 2.54%; viability at 3 µM [7]: 78.8%; Activity [8]: 5.81%; Activity [9]: 5.19%
O=c1c2ccc(O)cc2oc2ccc(O)cc12 | > 30 µM | 
CC(C)=CCc1c(O)cc(O)c2c(=O)c3cccc(O)c3oc12 | > 30 µM | 
COc1cc2oc3cc(O)cc(O)c3c(=O)c2cc1OC | > 30 µM | 
C[C@@H]1Oc2cc3oc4c5c(c(O)cc4c(=O)c3c(O)c2C1(C)C)OC(C)(C)C=C5 | 15.9 µM | 
CC(C)=CCc1c(O)c(O)cc2c(=O)c3c(O)c4c(cc3oc12)OC(C)C4(C)C (centres undefined) [CUDRAXANTHONE M] | 10.4 µM | 
CC1(C)C=Cc2cc(C(=O)c3cccc(O)c3)c(O)c(O)c2O1 | 7.1 µM | 
CC(C)=CCc1c(O)cc(O)c2c(=O)c3c(CC=C(C)C)c(O)ccc3oc12 [GERONTOXANTHONE H] | > 30 µM | 
C=CC(C)(C)c1c(O)c(CC=C(C)C)c2oc3cc(O)c(O)cc3c(=O)c2c1O [MACLURAXANTHONE B] | 13.3 µM | 
CC1Oc2cc(O)c3c(=O)c4ccc(O)c(O)c4oc3c2C1(C)C (centres undefined) | 13.1 µM | 
COc1c2c(c3c(=O)c4ccc(O)c(O)c4oc3c1CC=C(C)C)O[C@H](C)C2(C)C | 14.8 µM | 
CC1(C)C=Cc2c(cc(O)c3c(=O)c4c5c(ccc4oc23)OC(C)(C)C=C5)O1 | > 30 µM | 
C=CC(C)(C)c1c(OC)cc(O)c2c(=O)c3ccc(O)c(O)c3oc12 [ISOCUDRANIAXANTHONE B] | 17.3 µM | 
COc1c2c(c3c(=O)c4cc(O)c(O)cc4oc3c1CC=C(C)C)O[C@@H](C)C2(C)C | 15.2 µM | 
